# Experimental data taken from ChEMBL document CHEMBL3045357, “DNA adducts as biomarkers for oxidative and genotoxic stress from pesticides in crop plants” (J Agric Food Chem, 2008).
# How the values were obtained:
# Type in all cases: organism-based
# Details in all cases: in vivo, other, 336 h
# Cucurbita pepo [1] = test: Genotoxicity in Cucurbita pepo (pumpkin) exposed to compound through spray 4 times over 2 weeks assessed as relative adduct level A5 measured per 10^9 nucleotides using [32P]labeling based autoradiography relative to untreated control
# Outline: (§1)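 Plants (2–6 weeks grown), groups of 2–4, sprayed 4 times over 2 weeks with formulations diluted per label (chlorothalonil 1:256, carbaryl 1:64 in water); controls water-sprayed. DNA from 1 g leaf via DNeasy Maxi kit. 10 µg DNA digested with micrococcal nuclease/spleen phosphodiesterase (4 h, 37 °C), NP1-enriched (45 min, 37 °C), labelled with [γ-32P]ATP/T4 kinase (45 min, 37 °C).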
# Glycine max [2] = test: Genotoxicity in Glycine max (soybean) exposed to compound through spray 4 times over 2 weeks assessed as relative adduct level A2 measured per 10^9 nucleotides using [32P]labeling based autoradiography relative to untreated control; outline: as §1
# Glycine max [3] = test: Genotoxicity in Glycine max (soybean) exposed to compound through spray 4 times over 2 weeks assessed as relative adduct level A1 measured per 10^9 nucleotides using [32P]labeling based autoradiography relative to untreated control; outline: as §1
# Cucurbita pepo [4] = test: Genotoxicity in Cucurbita pepo (pumpkin) exposed to compound through spray 4 times over 2 weeks assessed as relative adduct level A1 measured per 10^9 nucleotides using HX-dG internal standard using [32P]labeling based autoradiography relative to untreated control; outline: as §1
# Cucumis sativus [5] = test: Genotoxicity in Cucumis sativus (cucumber) exposed to compound through spray 4 times over 2 weeks assessed as relative adduct level A3 measured per 10^9 nucleotides using [32P]labeling based autoradiography relative to untreated control; outline: as §1
# Glycine max [6] = test: Genotoxicity in Glycine max (soybean) exposed to compound through spray 4 times over 2 weeks assessed as relative adduct level A2 measured per 10^9 nucleotides using HX-dG internal standard using [32P]labeling based autoradiography relative to untreated control; outline: as §1
# Phaseolus vulgaris [7] = test: Genotoxicity in Phaseolus vulgaris (bush beans) exposed to compound through spray 4 times over 2 weeks assessed as relative adduct level A3 measured per 10^9 nucleotides using [32P]labeling based autoradiography relative to untreated control; outline: as §1
# Cucurbita pepo [8] = test: Genotoxicity in Cucurbita pepo (pumpkin) exposed to compound through spray 4 times over 2 weeks assessed as relative adduct level A2 measured per 10^9 nucleotides using [32P]labeling based autoradiography relative to untreated control; outline: as §1
# Cucumis sativus [9] = test: Genotoxicity in Cucumis sativus (cucumber) exposed to compound through spray 4 times over 2 weeks assessed as relative adduct level A2 measured per 10^9 nucleotides using [32P]labeling based autoradiography relative to untreated control; outline: as §1
# Glycine max [10] = test: Genotoxicity in Glycine max (soybean) exposed to compound through spray 4 times over 2 weeks assessed as relative adduct level A4 measured per 10^9 nucleotides using [32P]labeling based autoradiography relative to untreated control; outline: as §1
# Phaseolus vulgaris [11] = test: Genotoxicity in Phaseolus vulgaris (bush beans) exposed to compound through spray 4 times over 2 weeks assessed as relative adduct level A1 measured per 10^9 nucleotides using [32P]labeling based autoradiography relative to untreated control; outline: as §1
# Vitis vinifera [12] = test: Genotoxicity in Vitis vinifera exposed to compound through spray 4 times over 2 weeks assessed as relative adduct level A3 measured per 10^9 nucleotides using [32P]labeling based autoradiography relative to untreated control
# Outline: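 Plants grown 2-6 weeks, groups of 2-4 sprayed four times over 2 weeks with label-rate formulations; water-sprayed controls. Leaf DNA kit-extracted. 10 µg DNA digested with micrococcal nuclease/spleen phosphodiesterase 4 h at 37 °C. NP1-enriched, then labeled with [γ-32P]ATP/T4 kinase 45 min at 37 °C. 2D PEI-cellulose TLC, imager readout. Samples spiked with 50 fmol HX-dG standard.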
# Phaseolus vulgaris [13] = test: Genotoxicity in Phaseolus vulgaris (bush beans) exposed to compound through spray 4 times over 2 weeks assessed as relative adduct level A6 measured per 10^9 nucleotides using [32P]labeling based autoradiography relative to untreated control; outline: as §1
# Cucurbita pepo [14] = test: Genotoxicity in Cucurbita pepo (pumpkin) exposed to compound through spray 4 times over 2 weeks assessed as relative adduct level A6 measured per 10^9 nucleotides using [32P]labeling based autoradiography relative to untreated control; outline: as §1
# Cucumis sativus [15] = test: Genotoxicity in Cucumis sativus (cucumber) exposed to compound through spray 4 times over 2 weeks assessed as relative adduct level A1 measured per 10^9 nucleotides using [32P]labeling based autoradiography relative to untreated control; outline: as §1
# Vitis vinifera [16] = test: Genotoxicity in Vitis vinifera exposed to compound through spray 4 times over 2 weeks assessed as relative adduct level A1 measured per 10^9 nucleotides using [32P]labeling based autoradiography relative to untreated control; outline: as §1
# Cucurbita pepo [17] = test: Genotoxicity in Cucurbita pepo (pumpkin) exposed to compound through spray 4 times over 2 weeks assessed as relative adduct level A2 measured per 10^9 nucleotides using HX-dG internal standard using [32P]labeling based autoradiography relative to untreated control; outline: as §1
# Phaseolus vulgaris [18] = test: Genotoxicity in Phaseolus vulgaris (bush beans) exposed to compound through spray 4 times over 2 weeks assessed as relative adduct level A2 measured per 10^9 nucleotides using [32P]labeling based autoradiography relative to untreated control; outline: as §1
# Phaseolus vulgaris [19] = test: Genotoxicity in Phaseolus vulgaris (bush beans) exposed to compound through spray 4 times over 2 weeks assessed as relative adduct level A2 measured per 10^9 nucleotides using HX-dG internal standard using [32P]labeling based autoradiography relative to untreated control; outline: as §1
# Phaseolus vulgaris [20] = test: Genotoxicity in Phaseolus vulgaris (bush beans) exposed to compound through spray 4 times over 2 weeks assessed as relative adduct level A1 measured per 10^9 nucleotides using HX-dG internal standard using [32P]labeling based autoradiography relative to untreated control; outline: as §1
# Phaseolus vulgaris [21] = test: GenoToxicity in Phaseolus vulgaris (bush beans) exposed to compound through spray 4 times over 2 weeks assessed as relative adduct level A5 measured per 10^9 nucleotides using [32P]labeling based autoradiography relative to untreated control; outline: as §1
# Glycine max [22] = test: Genotoxicity in Glycine max (soybean) exposed to compound through spray 4 times over 2 weeks assessed as HNE-dG adducts measured per 10^9 nucleotides using [32P]labeling based autoradiography (reference value: 2 no unit); outline: as §1
# Cucurbita pepo [23] = test: Genotoxicity in Cucurbita pepo (pumpkin) exposed to compound through spray 4 times over 2 weeks assessed as relative adduct level A6 measured per 10^9 nucleotides using HX-dG internal standard using [32P]labeling based autoradiography relative to untreated control; outline: as §1
# Vitis vinifera [24] = test: Genotoxicity in Vitis vinifera exposed to compound through spray 4 times over 2 weeks assessed as relative adduct level A2 measured per 10^9 nucleotides using [32P]labeling based autoradiography relative to untreated control; outline: as §1
# Vitis vinifera [25] = test: Genotoxicity in Vitis vinifera exposed to compound through spray 4 times over 2 weeks assessed as relative adduct level A3 measured per 10^9 nucleotides using HX-dG internal standard using [32P]labeling based autoradiography relative to untreated control; outline: as §1
# Glycine max [26] = test: Genotoxicity in Glycine max (soybean) exposed to compound through spray 4 times over 2 weeks assessed as relative adduct level A4 measured per 10^9 nucleotides using HX-dG internal standard using [32P]labeling based autoradiography relative to untreated control; outline: as §1
# Cucurbita pepo [27] = test: Genotoxicity in Cucurbita pepo (pumpkin) exposed to compound through spray 4 times over 2 weeks assessed as relative adduct level A3 measured per 10^9 nucleotides using [32P]labeling based autoradiography relative to untreated control; outline: as §1
# Vitis vinifera [28] = test: Genotoxicity in Vitis vinifera exposed to compound through spray 4 times over 2 weeks assessed as relative adduct level A2 measured per 10^9 nucleotides using HX-dG internal standard using [32P]labeling based autoradiography relative to untreated control; outline: as §1
# Glycine max [29] = test: Genotoxicity in Glycine max (soybean) exposed to compound through spray 4 times over 2 weeks assessed as HNE-dG adducts using [32P]labeling based autoradiography (reference value: 34 cpm); outline: as §1
smiles,measurement,setting,value
N#Cc1c(Cl)c(Cl)c(Cl)c(C#N)c1Cl [CHLOROTHALONIL],Activity,Cucurbita pepo [1],63
same,Activity,Glycine max [2],172
same,Activity,Glycine max [3],797
same,Activity,Cucurbita pepo [4],3731 cpm
same,Activity,Cucumis sativus [5],229
same,Activity,Glycine max [6],8753 cpm
same,Activity,Phaseolus vulgaris [7],145
same,Activity,Cucurbita pepo [8],26
same,Activity,Cucumis sativus [9],268
same,Activity,Glycine max [10],134
same,Activity,Phaseolus vulgaris [11],169
same,Activity,Vitis vinifera [12],155
same,Activity,Phaseolus vulgaris [13],174
same,Activity,Cucurbita pepo [14],1409
same,Activity,Cucumis sativus [15],116
same,Activity,Vitis vinifera [16],36
same,Activity,Cucurbita pepo [17],1323 cpm
same,Activity,Phaseolus vulgaris [18],164
same,Activity,Phaseolus vulgaris [19],5697 cpm
same,Activity,Phaseolus vulgaris [20],5901 cpm
same,Activity,Phaseolus vulgaris [21],127
same,Activity,Glycine max [22],160
same,Activity,Cucurbita pepo [23],71701 cpm
same,Activity,Vitis vinifera [24],66
same,Activity,Vitis vinifera [25],9447 cpm
same,Activity,Glycine max [26],6823 cpm
same,Activity,Cucurbita pepo [27],60
same,Activity,Vitis vinifera [28],4015 cpm
same,Activity,Glycine max [29],8163 cpm
